An excerpt weighted towards active compounds, which were near 0.58% of everything screened.
TNF death inh: inhibitors of TNF-alpha triggered necroptosis, primary screen, cell-based, Jurkat FADD-/-, single concentration | hit rate 0.068% among 220,000 | activation (protection from cell death), % at 10 µM | Jurkat FADD-/- TNF necroptosis rescue, ATP luminescence, 24 h; 0 = TNF only, 100 = no-TNF cells | AID 463075, 2010;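 active = activation, meaning protection from cell death, of at least 50% relative to plate controls; inactive = activation below 50%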;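 note: necroptosis triggered by 40 ng/mL TNF-alpha added together with compound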
Rad51 HR inh: human RAD51 strand exchange inhibitors, primary screen, biochemical, fluorescence; inhibition, % at 10 µM; hit rate 0.085% among 200,000; DNA repair protein RAD51 homolog 1 (Homo sapiens), Q06609; hRad51 DNA strand exchange, fluorescence dequenching;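 active = inhibition above 40% at the single screening dose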;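 note: 0% = DMSO control wells and 100% = blanks with heterologous ssDNA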
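material = hRad51 filaments on single-stranded DNA | reagent = Donor/quencher-labelled 47-bp dsDNA substrate | compound = 10 µM final, single point | schedule = strand-exchange reaction 15 min at room temperature | measured by = fluorescein emission 520 nm, excitation 485 nm | read-out basis = % inhibition versus plate control and blank means | benchmarks = plate controls and plate blanks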
MDM2 E3 inh: MDM2-luciferase reporter signal enhancers, primary screen, MDM2 E3 ligase inhibitor project, cell-based, luminescence, 1536-well; hit rate 0.11% among 210,000; AID 1230, 2008; E3 ubiquitin-protein ligase Mdm2 (Homo sapiens), Q00987; signal enhancement, % at 5 µM; cell-based MDM2 ubiquitination luciferase reporter, 2 h; 0 = plate control, 100 = twice control, blank-subtracted;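 active = signal enhancement of 30% or more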;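 note: luminescence tracks abundance of the self-degrading MDM2-luciferase fusion protein; higher signal means inhibition of MDM2 E3 ligase activity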
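test system = mammalian cells stably expressing self-ubiquitinating, self-degrading MDM2 E3–luciferase fusion | quantity = 2000 cells/well | incubation = cell settling 4 h, compound treatment 2 h, both 37 °C | signal = luminescence with SteadyLite reagent, 15 min at room temperature | evaluation = % enhancement relative to plate controls after blank subtraction | benchmarks = plate controls and plate blanks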
Pf gamet viab: late stage P. falciparum gametocyte viability inhibitors, primary screen, ATP luminescence, HTS; P. falciparum stage V gametocytes, 24 h; inhibition, % at 10.9 µM; hit rate 0.065% among 150,000; AID 743093, 2013;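 active = inhibition above the mean plus 3 SD of compounds within the control limits, set per campaign, cut at about 38% in these data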;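 note: 0% = DMSO wells and 100% = medium only without gametocytes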
zVAD death inh: inhibitors of zVAD-triggered necroptosis, primary screen, L929 cells | L929 zVAD necroptosis rescue, ATP luminescence, 24 h; with zVAD 60 µM | AID 1377, 2008 | hit rate 0.38% among 220,000 | viability rescue, % at 10 µM;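 active = activation, scaled between plate controls, above about 75%, limit read from the data; inactive = activation under that limit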;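 note: 0% = zVAD with DMSO and 100% = DMSO alone without zVAD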
zVAD death conf: inhibitors of zVAD-triggered necroptosis in L929, confirmation, L929 cells, duplicate runs; hit rate 16% among 760; AID 463117, 2010; activation (protection from necroptosis), % at 10 µM; L929 zVAD-induced necroptosis rescue, ATP luminescence, 24 h; shares compounds with zVAD death inh;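 active = mean protection from necroptosis of at least 50% over duplicate tests; inactive = mean protection below 50%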;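 note: 0% = cells with zVAD alone and 100% = vehicle cells without zVAD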
The depositor's hits bear a star.

For CCC(=O)n1nc(-c2cccnc2)nc1NCc1cccs1 the results were TNF death inh 1.0, Rad51 HR inh -5.0, MDM2 E3 inh -10.7, Pf gamet viab -11.4 and zVAD death inh 72.6.
CCOc1ccc(CNS(=O)(=O)c2cccs2)cc1OCC was read as Pf gamet viab 14.6.
Cc1cccc(NC(=O)c2nc[nH]c2C(=O)N[C@@H](Cc2ccccc2)C(=O)OCc2ccccc2)c1 was read as TNF death inh 1.8, Rad51 HR inh 6.8, MDM2 E3 inh -11.6 and zVAD death inh 0.9.
O=C(N/N=C/C=C/c1ccccc1)c1cc(C2CC2)[nH]n1 was read as TNF death inh 8.2, Rad51 HR inh 16.2, MDM2 E3 inh -13.4, Pf gamet viab 15.1, zVAD death inh 77.4* and zVAD death conf 4.3.
Cc1nnsc1SCCNC(=O)Nc1ccc(Cl)cc1 was read as TNF death inh 3.3, Rad51 HR inh 6.5, MDM2 E3 inh -18.4, zVAD death inh 78.8* and zVAD death conf 4.9.
CC(=O)Nc1ccc(N=Cc2ccc[nH]2)cc1 was read as TNF death inh -0.2, Rad51 HR inh -1.4, MDM2 E3 inh -6.4 and zVAD death inh 0.8.
For C/C(=N\OCc1ccc(C#N)cc1)c1cc2ccccc2o1 the results were TNF death inh 0.7, Rad51 HR inh 3.1, Pf gamet viab 8.1, zVAD death inh 78.4* and zVAD death conf 1.5.
`Cc1cc(C)n2nc(SCC(=O)c3c(N)n(CC(C)C)c(=O)n(C)c3=O)nc2n1` gave TNF death inh -0.1, Rad51 HR inh 4.0, MDM2 E3 inh -2.2, Pf gamet viab -8.4 and zVAD death inh 0.6.

Screening results: PubChem, several laboratories
